Activity calls are given as the source filed them. The calls are words filed in the database; no cut-off is given here.
Legend:
[1] = molecular target: T1, D-3-phosphoglycerate dehydrogenase (Homo sapiens, UniProt O43175); experiment: Inhibition of PHGDH (unknown origin) using 140 nM of PHGDH and 3-PG as substrate incubated for 20 mins in presence of NAD+, PSAT1, PSPH by diaphorase and resazurin dye based fluorescence assay
T1 sequence (O43175 whole entry): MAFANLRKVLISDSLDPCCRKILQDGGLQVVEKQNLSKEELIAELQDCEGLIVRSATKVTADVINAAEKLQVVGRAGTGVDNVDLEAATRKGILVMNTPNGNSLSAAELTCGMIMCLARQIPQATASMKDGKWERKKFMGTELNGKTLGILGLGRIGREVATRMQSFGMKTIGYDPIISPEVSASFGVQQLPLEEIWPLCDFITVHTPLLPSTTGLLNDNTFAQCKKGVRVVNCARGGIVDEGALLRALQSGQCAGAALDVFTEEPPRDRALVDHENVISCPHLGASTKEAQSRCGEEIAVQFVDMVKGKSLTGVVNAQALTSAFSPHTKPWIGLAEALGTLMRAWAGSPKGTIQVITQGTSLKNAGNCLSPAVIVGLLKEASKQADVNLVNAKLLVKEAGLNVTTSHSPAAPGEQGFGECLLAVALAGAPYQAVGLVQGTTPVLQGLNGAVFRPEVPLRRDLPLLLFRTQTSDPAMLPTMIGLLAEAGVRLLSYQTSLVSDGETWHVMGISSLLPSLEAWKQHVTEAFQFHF

[2] = molecular target: T1, D-3-phosphoglycerate dehydrogenase; experiment: Inhibition of PHGDH (unknown origin) using 11 nM of PHGDH and 3-PG as substrate incubated for 20 mins in presence of NAD+, PSAT1, PSPH by diaphorase and resazurin dye based fluorescence assay
[3] = Lipophilicity, log D of the compound at pH 7.4 by HPLC analysis; type: physicochemical; conditions: buffer
[4] = Efflux ratio of apparent permeability across basolateral to apical over apical to basolateral side in MDCK cells overexpressing MDR1; type: ADME, cell-based, Canis lupus familiaris; conditions: dog
[5] = Apparent permeability across apical to basolateral side in MDCK cells overexpressing MDR1; type: ADME, cell-based, Canis lupus familiaris; conditions: dog
[6] = molecular target: T2, Malate dehydrogenase, cytoplasmic (Homo sapiens, UniProt P40925); experiment: Inhibition of recombinant human MDH1 expressed in Escherichia coli using malate as substrate incubated for 30 mins followed by substrate addition
T2 sequence (P40925 whole entry): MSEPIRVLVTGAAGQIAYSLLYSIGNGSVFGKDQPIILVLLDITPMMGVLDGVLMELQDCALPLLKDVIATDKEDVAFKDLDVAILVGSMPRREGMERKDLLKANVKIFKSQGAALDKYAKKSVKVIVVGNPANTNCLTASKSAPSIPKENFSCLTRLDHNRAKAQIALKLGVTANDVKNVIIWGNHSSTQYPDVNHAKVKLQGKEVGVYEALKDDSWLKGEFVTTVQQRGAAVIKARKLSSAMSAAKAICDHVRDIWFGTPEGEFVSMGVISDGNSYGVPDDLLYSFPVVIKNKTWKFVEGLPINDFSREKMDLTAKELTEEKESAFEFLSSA

[7] = molecular target: L-lactate dehydrogenase A chain (Homo sapiens, UniProt P00338); experiment: Inhibition of recombinant human LDHA expressed in Escherichia coli using lactate as substrate incubated for 30 mins followed by substrate addition
[8] = molecular target: T3, D-3-phosphoglycerate dehydrogenase (Homo sapiens) (UniProt O43175); experiment: Mixed type inhibition of PHGDH (unknown origin) assessed as rightward shift in substrate Km using 3-PG as substrate incubated for 20 mins in presence of , PSAT1, PSPH and varying NAD+ by diaphorase and resazurin dye based fluorescence assay
T3 sequence (whole entry): T1 sequence (O43175 whole entry)

[9] = Effect on 3-PG level in human Carney cells in serine free medium assessed as 13C-labeling of 3-PG at 1 to 40 uM preincubated for 1 hr followed by 13C6 labelled glucose addition and measured after 2 hrs by LC/MS analysis; type: ADME, cell-based
Procedure, shortened: (§1)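 Carney cells were pretreated with inhibitor for 1 h in the presence of 12C3-serine, then washed. They were labeled with 13C6-glucose medium for 2 h with inhibitor still present. Label incorporation into 3-PG and pyruvate was measured by LC-MS, alongside serine labeling as the pathway read-out.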

[10] = molecular target: Isocitrate dehydrogenase [NADP] cytoplasmic (Homo sapiens, UniProt O75874); experiment: Inhibition of recombinant human IDH1 expressed in Escherichia coli using isocitrate as substrate incubated for 30 mins followed by substrate addition
[11] = molecular target: T3, D-3-phosphoglycerate dehydrogenase (Homo sapiens); experiment: Mixed type inhibition of PHGDH (unknown origin) assessed as decrease in substrate Vmax 3-PG as substrate incubated for 20 mins in presence of , PSAT1, PSPH and varying NAD+ by diaphorase and resazurin dye based fluorescence assay
[12] = molecular target: T3, D-3-phosphoglycerate dehydrogenase (Homo sapiens); experiment: Inhibition of PHGDH-mediated serine synthesis in human Carney cells in serine free medium up to 40 uM preincubated for 1 hr followed by 13C6 labelled glucose addition and measured after 2 hrs by LC/MS analysis based 13C6-Glucose tracing assay; type: cell-based
Procedure, shortened: (§2)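 Carney cells were pretreated with inhibitor for 1 h in the presence of 12C3-serine, then washed. They were labelled with 13C6-glucose medium for 2 h with inhibitor still present. 13C incorporation into serine was read by LC-MS; 3-PG and pyruvate labelling were also monitored.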

in vitro = conditions: PAMPA, pH 5
[13] = molecular target: T3, D-3-phosphoglycerate dehydrogenase (Homo sapiens); experiment: Inhibition of PHGDH-mediated serine synthesis in human Carney cells in serine free medium at 1 uM preincubated for 1 hr followed by 13C6 labelled glucose addition and measured after 2 hrs by LC/MS analysis based 13C6-Glucose tracing assay relative control; type: cell-based; procedure, shortened: as §2
[14] = Effect on pyruvate level in human Carney cells in serine free medium assessed as 13C-labeling of pyruvate at 0.1 to 10 uM preincubated for 1 hr followed by 13C6 labelled glucose addition and measured after 2 hrs by LC/MS analysis; type: ADME, cell-based; procedure, shortened: as §1
Homo sapiens = species on record: Homo sapiens; experiment: Antiproliferative activity against human Carney cells in serine free medium at 2 uM with media and test compound change for every 2 days and measured every 6 hrs by automated microscopic method; type: functional, cell-based
[15] = Effect on 3-PG level in human Carney cells in serine free medium assessed as 13C-labeling of 3-PG at 0.1 to 10 uM preincubated for 1 hr followed by 13C6 labelled glucose addition and measured after 2 hrs by LC/MS analysis; type: ADME, cell-based; procedure, shortened: as §1
[16] = molecular target: T3, D-3-phosphoglycerate dehydrogenase (Homo sapiens); experiment: Inhibition of PHGDH-mediated serine synthesis in human Carney cells in serine free medium at uM preincubated for 1 hr followed by 13C6 labelled glucose addition and measured after 2 hrs by LC/MS analysis based 13C6-Glucose tracing assay relative control; type: cell-based; conditions: concentration not given here; procedure, shortened: as §2
[17] = molecular target: T3, D-3-phosphoglycerate dehydrogenase (Homo sapiens); experiment: Inhibition of PHGDH-mediated serine synthesis in human Carney cells in serine free medium at 10 uM preincubated for 1 hr followed by 13C6 labelled glucose addition and measured after 2 hrs by LC/MS analysis based 13C6-Glucose tracing assay relative control; type: cell-based; procedure, shortened: as §2
[18] = molecular target: T3, D-3-phosphoglycerate dehydrogenase (Homo sapiens); experiment: Inhibition of PHGDH-mediated serine synthesis in human Carney cells in serine free medium at 40 uM preincubated for 1 hr followed by 13C6 labelled glucose addition and measured after 2 hrs by LC/MS analysis based 13C6-Glucose tracing assay relative control; type: cell-based; procedure, shortened: as §2
[19] = Effect on pyruvate level in human Carney cells in serine free medium assessed as 13C-labeling of pyruvate at 1 to 40 uM preincubated for 1 hr followed by 13C6 labelled glucose addition and measured after 2 hrs by LC/MS analysis; type: ADME, cell-based; procedure, shortened: as §1
[20] = molecular target: T3, D-3-phosphoglycerate dehydrogenase (Homo sapiens); experiment: Inhibition of PHGDH-mediated serine synthesis in human Carney cells in serine free medium at 1 to 40 uM preincubated for […] followed by 13C6 labelled glucose addition and measured after 2 hrs by LC/MS analysis based 13C6-Glucose tracing assay relative control; type: cell-based
[21] = molecular target: T3, D-3-phosphoglycerate dehydrogenase (Homo sapiens); experiment: Inhibition of PHGDH-mediated serine synthesis in human Carney cells in serine free medium preincubated for 1 hr followed by 13C6 labelled glucose addition and measured after 2 hrs by LC/MS analysis based 13C6-Glucose tracing assay relative control; type: cell-based; procedure, shortened: as §2
[22] = molecular target: T1, D-3-phosphoglycerate dehydrogenase; experiment: Inhibition of PHGDH (unknown origin)
[23] = Effect on 3-PG level in human Carney cells in serine free medium assessed as 13C-labeling of 3-PG at 0.1 to 20 uM preincubated for 1 hr followed by 13C6 labelled glucose addition and measured after 2 hrs by LC/MS analysis; type: ADME, cell-based; procedure, shortened: as §1
[24] = Effect on pyruvate level in human Carney cells in serine free medium assessed as 13C-labeling of pyruvate at 0.1 to 20 uM preincubated for 1 hr followed by 13C6 labelled glucose addition and measured after 2 hrs by LC/MS analysis; type: ADME, cell-based; procedure, shortened: as §1

Chain of Isocitrate dehydrogenase [NADP] cytoplasmic (O75874 whole entry): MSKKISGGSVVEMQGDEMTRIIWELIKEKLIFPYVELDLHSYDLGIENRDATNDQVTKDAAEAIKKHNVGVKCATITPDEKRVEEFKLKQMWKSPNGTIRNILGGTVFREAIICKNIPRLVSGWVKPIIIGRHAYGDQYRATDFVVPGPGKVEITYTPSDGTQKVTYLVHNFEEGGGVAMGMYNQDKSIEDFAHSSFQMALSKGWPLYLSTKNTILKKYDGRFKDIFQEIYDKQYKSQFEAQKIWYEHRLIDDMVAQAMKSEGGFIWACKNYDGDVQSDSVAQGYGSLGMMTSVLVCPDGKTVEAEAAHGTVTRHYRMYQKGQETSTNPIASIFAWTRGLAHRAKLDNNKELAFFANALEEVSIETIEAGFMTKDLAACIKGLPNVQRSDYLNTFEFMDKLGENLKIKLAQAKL

## Cn1c(C(=O)NC2(c3ccc(CO)cc3)COC2)cc2c(Cl)c(Cl)ccc21
[1]
  IC50: 1580 nM

## COc1cc2c(cc1Cl)cc(C(=O)NC(CN)c1ccc(C(=O)O)cc1)n2C (stereo not given)
[1]
  IC50: 23400 nM

## Cn1c(C(=O)NC2(c3ccc(CC(=O)NS(C)(=O)=O)cc3)COC2)cc2c(Cl)c(Cl)ccc21
[2]
  IC50: 439 nM

## COc1cc2c(cc1Cl)cc(C(=O)NC(CO)c1ccc(C(=O)O)cc1)n2C (stereo not given)
[1]
  IC50: 235 nM

## COc1cc2c(cc1Cl)cc(C(=O)N[C@H](C)c1ccc(C(=O)O)cc1)n2C
[3]
  logD: 1.67
[1]
  IC50: 235 nM
[4]
  Ratio: 1.3
[5]
  Papp: 1.4 ×10⁻⁶ cm/s

## O=C1NC[C@@H](COc2cc3[nH]c(C(=O)N[C@H](CO)c4ccc(C(=O)O)cc4)cc3cc2Cl)O1
[6]
  IC50: > 10000 nM
[7]
  IC50: > 10000 nM
[8]
  inhibition: Active
[9]
  Activity: Non-Toxic
[10]
  IC50: > 10000 nM
[11]
  inhibition: Active
[12]
  inhibition: inactive

## Cn1c(C(=O)NC2(c3ccc([C@H](O)c4cccnc4)cc3)COC2)cc2c(Cl)c(Cl)ccc21
[1]
  IC50: 990 nM

## Cn1c(C(=O)NC2(c3ccc(C(=O)O)c(F)c3)COC2)cc2c(Cl)c(Cl)ccc21
In vitro
  Papp at 10 µM: 15.2 ×10⁻⁶ cm/s
[2]
  IC50: 37 nM

## Cn1c(C(=O)NC2(c3ccc(C(CC(=O)O)c4cccnc4)cc3)COC2)cc2c(Cl)c(Cl)ccc21 (stereo not given)
[2]
  IC50: 25 nM

## CC(=O)OC(C)OC(=O)C(c1ccc(C2(NC(=O)c3cc4c(Cl)c(Cl)ccc4n3C)COC2)cc1)c1cccnc1 (stereo not given)
[13]
  inhibition: < 100%
[14]
  Activity: Non-Toxic
Homo sapiens
  Activity: Active
[15]
  Activity: Non-Toxic
[1]
  IC50: 1460 nM
[16]
  inhibition: 40%

## Cn1c(CNC2(c3ccc(C(=O)O)cc3)COC2)cc2c(Cl)c(Cl)ccc21
[1]
  IC50: 209000 nM

## Cn1c(C(=O)NC2(c3ccc(C(=O)O)nc3)COC2)cc2c(Cl)c(Cl)ccc21
[1]
  IC50: 22000 nM

## Cn1c(C(=O)NC2(c3ccc(C(=O)O)cc3)COC2)cc2c(Cl)c(Cl)ccc21
[17]
  inhibition: 40%
[18]
  inhibition: 100%
[19]
  Activity: Non-Toxic
[20]
  inhibition: Active
[9]
  Activity: Non-Toxic
[21]
  inhibition: Dose-dependent effect

## C#CSc1c(NC(=O)c2ccco2)sc(C(=O)OCC)c1C
[22]
  IC50: 33000 nM

## CCOC(=O)C(c1ccc(C2(NC(=O)c3cc4c(Cl)c(Cl)ccc4n3C)COC2)cc1)c1cccnc1 (stereo not given)
[17]
  inhibition: 70%
[14]
  Activity: Non-Toxic
[15]
  Activity: Non-Toxic
[1]
  IC50: 1330 nM

## Cn1c(C(=O)NC2(c3ccc(C(C(=O)O)c4cccnc4)cc3)COC2)cc2c(Cl)c(Cl)ccc21 (racemic)
[6]
  IC50: > 10000 nM
[17]
  inhibition: 90%
Homo sapiens
  Activity: Active
[23]
  Activity: Non-Toxic
[10]
  IC50: > 10000 nM
[24]
  Activity: Non-Toxic

## CONC(=O)Cc1ccc(C2(NC(=O)c3cc4c(Cl)c(Cl)ccc4n3C)COC2)cc1
[1]
  IC50: 287 nM

## Cn1c(C(=O)NC2(c3ccc(CC(=O)O)c(F)c3)COC2)cc2c(Cl)c(Cl)ccc21
[2]
  IC50: 34 nM

## Cn1c(C(=O)NC2(c3ccc([C@@H](O)c4cccnc4)cc3)COC2)cc2c(Cl)c(Cl)ccc21
[6]
  IC50: > 10000 nM
[7]
  IC50: > 10000 nM
[10]
  IC50: > 10000 nM
[1]
  IC50: 370 nM
